# Laboratory results as given in paper PMC11978860 (Nature Communications, 2025).
# Key:
# Type in all cases: in vivo, Drosophila melanogaster
# [1] = test system: Tip60-RNAi knockdown Drosophila larvae; details: oral in food; for Performance in rescuing locomotor defects (in words): compared to CTB
# [2] = test system: Tip60-RNAi-2 Drosophila larvae; test: Larval locomotor assay in second Tip60-RNAi line; details: 100 uM, line crossing in 30 seconds
# Summary of the method: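 elavC155-Gal4 × UAS-Tip60 RNAi-2 progeny (w1118 background) are reared from hatching on food containing the test compound in DMSO (final DMSO ≤0.01%) or vehicle. Wandering third-instar larvae are rinsed and placed on a 2.5% agar plate over a 0.5 cm × 0.5 cm grid. After 1 min acclimation, head line crossings are counted over 30 s. Analysis is one-way ANOVA with Dunnett's comparisons.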
# [3] = test system: AD-associated APP Drosophila third-instar larvae; test: Larval locomotor assay in AD-associated APP model
# Summary of the method: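 elavC155-Gal4/UAS-APP larvae (w1118 background), with parental crosses set on food containing the test compound in DMSO (final DMSO ≤0.01%) or DMSO alone, so larvae feed from hatching. Wandering third instars of either sex are rinsed in distilled water, placed on 2.5% agar over a 0.5 cm grid, and acclimated 1 min. Read-outs are speed (mm/s, video tracking) and head line crossings in 30 s. Analysis is one-way ANOVA with Dunnett's test.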
Structure (SMILES),Performance in rescuing locomotor defects (in words) [1],other results
"Cn1cc(C(=O)COc2ccccc2C(=O)Nc2ccc(Cl)c(C(F)(F)F)c2)cn1 [C1, N-[4-chloro-3-(trifluoromethyl)phenyl]-2-[2-(1-methyl-1H-pyrazol-4-yl)-2-oxoethoxy]benzamide]",low-performing,–
"O=C(COc1ccccc1C(=O)Nc1ccc(Cl)c(C(F)(F)F)c1)NCC1CC1 [C10, N-[4-Chloro-3-(trifluoromethyl)phenyl]-2-{2-[(cyclopropylmethyl)amino]-2-oxoethoxy}benzamide]",low-performing,–
"CCOc1ccccc1C(=O)Nc1ccc(Cl)c(C(F)(F)F)c1 [CTB, N-[4-chloro-3-(trifluoromethyl)phenyl]-2-ethoxybenzamide, reference compound]",–,Rescue of locomotor ability (in words) ([1]; 10 to 100 μM): significant rescue
"CCOCCC(O)COc1ccccc1C(=O)Nc1ccc(Cl)c(C(F)(F)F)c1 (stereo not shown) [C5, N-[4-Chloro-3-(trifluoromethyl)phenyl]-2-(4-ethoxy-2-hydroxybutoxy)benzamide]",highest performers,–
"CNC(=O)NC(=O)COc1ccccc1C(=O)Nc1ccc(Cl)c(C(F)(F)F)c1 [C8, N-[4-Chloro-3-(trifluoromethyl)phenyl]-2-{2-[(methylcarbamoyl)amino]-2-oxoethoxy}benzamide]",highest performers,–
"O=C(Nc1ccc(Cl)c(C(F)(F)F)c1)c1ccccc1OCC(=O)N1CCNC1=O [C4, N-[4-Chloro-3-(trifluoromethyl)phenyl]-2-[2-oxo-2-(2-oxo-1-imidazolidinyl)ethoxy]benzamide]",no effect,–
"O=C(Nc1ccc(Cl)c(C(F)(F)F)c1)c1ccccc1OCC(=O)C1CCOCC1 [C7, N-[4-Chloro-3-(trifluoromethyl)phenyl]-2-[2-oxo-2-(tetrahydro-2H-pyran-4-yl)ethoxy]benzamide]",low-performing,–
"CC(C)CNC(=O)COc1ccccc1C(=O)Nc1ccc(Cl)c(C(F)(F)F)c1 [C6, N-[4-Chloro-3-(trifluoromethyl)phenyl]-2-[2-(isobutylamino)-2-oxoethoxy]benzamide]",low-performing,–
"COC(=O)CNC(=O)COc1ccccc1C(=O)Nc1ccc(Cl)c(C(F)(F)F)c1 [C9, Methyl N-[(2-{[4-chloro-3-(trifluoromethyl)phenyl]carbamoyl}phenoxy)acetyl]glycinate]",low-performing,–
"COC(=O)CCC(=O)COc1ccccc1C(=O)Nc1ccc(Cl)c(C(F)(F)F)c1 [C2, Methyl 5-(2-{[4-chloro-3-(trifluoromethyl)phenyl]carbamoyl}phenoxy)-4-oxopentanoate]",highest performers,Rescue of locomotor deficits (in words) [2]: rescued locomotor deficits; Sustained effects to complete the assay and reach the wall (in words) [3]: sustained effects; Concentration significantly rescuing larval locomotor ability ([3]; oral in food): ≥ 50 µM
